SMILES strings stand for the structures.

The values below come from ChEMBL document CHEMBL4715731, “Synthesis, antiarrhythmic activity, and toxicological evaluation of mexiletine analogues” (Eur J Med Chem, 2016).

The nature of data set [1]: Toxicity in mouse assessed as motor coordination impairment by measuring number of falls from rotarod at 25 mg/kg, ip measured after 60 mins by rotarod test. The class given is organism-based. As to conditions: in vivo, 1 h.
Data set [2] concerns Left cardiac atrium. In words: Potency index, ratio of mexiletine EC50 to test compound EC50 for negative inotropic activity in guinea pig left atrium assessed as decrease in developed tension. In kind it is ADME, tissue-based, Cavia porcellus.
Data set [3] deals with Right cardiac atrium. In words: Negative inotropic activity in guinea pig spontaneously beating right atrium assessed as decrease in developed tension. The class given is ADME, tissue-based. Conditions: Cavia porcellus. An outline of the steps: (§1)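 Isometric recording of rate and developed force. Compounds added cumulatively, 0.01–100 μM, each after steady state. Percent change from control; rate data n = 7–8. EC50 by probit analysis.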

The nature of data set [4]: Toxicity in mouse assessed as motor coordination impairment by measuring number of falls from rotarod at 50 mg/kg, ip measured after 45 mins by rotarod test. The class given is organism-based. Conditions: in vivo.
Data set [5] relates to Left cardiac atrium. As to the kind of experiment: Potency index, ratio of mexiletine EC50 to test compound EC50 for antiarrhythmic activity in guinea pig left atrium model of current induced arrhythmias assessed as increase in threshold of ac-arrhythmia. In kind it is functional, Cavia porcellus.
The subject of another data set is Aorta. As to the kind of experiment: Inhibition of calcium-induced contraction in K+-depolarized guinea pig aortic strips at 1 x 10^-4 M relative to control. The class given is tissue-based. Conditions: Cavia porcellus, dose 1 10^-4M. An outline of the steps:
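Helicoidal guinea pig aortic strips at 1 g resting force in PSS at 35 °C, contracted with 80 mM KCl (K+ replacing Na+). At plateau (about 45 min), compounds added cumulatively, 0.1–100 μM.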

The subject of data set [6] is Left cardiac atrium. As to the kind of experiment: Antiarrhythmic activity in 50 Hz sinusoidal alternating current-induced guinea pig left atrium arrhythmias model assessed as increase in threshold of ac-arrhythmia at 1 x 10^-5 M measured for every 30 mins relative to control. The class given is functional, Cavia porcellus. Conditions: dose 1 10^-5M, 0.5 h, at 10 µM. An outline of the steps: (§2)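 Guinea pig left atria mounted between platinum field electrodes in modified Krebs-Henseleit (pH 7.4, 95% O2–5% CO2, 35 °C), isometric force recorded. 50 Hz sinusoidal AC of rising strength applied; current intensity (mA/cm²) producing extra beats taken as ac-arrhythmia threshold. Stabilized 60 min, then compounds added cumulatively every 30 min.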

Data set [7] in a line: Toxicity in mouse assessed as motor coordination impairment by measuring number of falls from rotarod at 25 mg/kg, ip measured after 45 mins by rotarod test. In kind it is organism-based. Conditions: in vivo.
The subject of data set [8] is Left cardiac atrium. As to the kind of experiment: Negative inotropic activity in guinea pig left atrium assessed as decrease in 1 Hz driven developed tension. In kind it is tissue-based. Conditions: Cavia porcellus.
Data set [9] has as its system Left cardiac atrium. In words: Negative inotropic activity in guinea pig left atrium assessed as decrease in 1 Hz driven developed tension at 1 x 10^-7 M relative to control. The class given is ADME, tissue-based, Cavia porcellus. Details: scale not given: the % may be the effect or the level left. As to conditions: 0.1 µM, dose 1 10^-7M. An outline of the steps:
(§3)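 Guinea pig left atria paced at 1 Hz (rectangular pulses 0.6–0.8 ms, […]) in PSS, pH 7.4, 35 °C, 95% O2–5% CO2. Isometric developed tension recorded. Cumulative concentrations 0.01–100 μM in PSS, each added after steady state. Change expressed as percent of control (n = 5–6).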

Data set [10] concerns Ileum. In words: Inhibition of calcium-induced contraction in K+-depolarized guinea pig longitudinal smooth muscle. The class given is tissue-based. As to conditions: Cavia porcellus.
Data set [11] in a line: Binding affinity to P-gp in dog MDCK-MDR1 cells using calcein-AM as substrate after 30 mins by fluorescence analysis. In kind it is ADME, cell-based. Conditions: Canis lupus familiaris, MDCK-MDR1, 0.5 h.
The test system of data set [12] is HepG2. As to the kind of experiment: Cytotoxicity against human HepG2 cells at EC50 concentration incubated for 2 hrs by MTT assay. In kind it is cell-based. As to conditions: hepg2, 2 h. The gist of the method:
(§4)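 HepG2 cells in DMEM with 10% FBS at 37 °C, 5% CO2, grown to 70% confluence. 10^4 cells/well treated in serum-free medium for 2 h. MTT at 0.5 mg/mL for 2 h, formazan dissolved in DMSO, absorbance read at 570 nm. Viability as percent of control MTT reduction; sextuplicate, repeated twice.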

The test system of data set [13] is Left cardiac atrium. In words: Antiarrhythmic activity in 50 Hz sinusoidal alternating current-induced guinea pig left atrium arrhythmias model assessed as increase in threshold of ac-arrhythmia measured for every 30 mins relative to control. As to conditions: Cavia porcellus, 0.5 h. In kind it is functional, tissue-based.
Data set [14] can be described thus: Toxicity in mouse assessed as motor coordination impairment by measuring number of falls from rotarod at 50 mg/kg, ip measured after 30 mins by rotarod test. In kind it is organism-based. Conditions: in vivo, 0.5 h.
The subject of data set [15] is Right cardiac atrium. In words: Negative inotropic activity in guinea pig spontaneously beating right atrium assessed as decrease in developed tension at 5 x 10^-6 M relative to control. The class given is ADME, tissue-based, Cavia porcellus. Details: scale not given: the % may be the effect or the level left. As to conditions: 5 µM, dose 5 10^-6M. An outline of the steps:
(§5)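 Spontaneously beating guinea pig right atria in PSS, pH 7.4, 35 °C, gassed with 95% O2–5% CO2. Isometric recording of rate and developed force. Compounds added cumulatively, 0.01–100 μM, each after steady state. Percent change from control; rate data n = 7–8. EC50 by probit analysis.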

Data set [16] deals with HepG2. In words: Cytotoxicity against human HepG2 cells at 10 times of EC50 concentration incubated for 2 hrs by MTT assay. The class given is cell-based. As to conditions: hepg2, 2 h. The gist of the method: as §4
A short description of data set [17]: Toxicity in mouse assessed as motor coordination impairment by measuring number of falls from rotarod at 50 mg/kg, ip measured after 60 mins by rotarod test. The class given is organism-based. As to conditions: in vivo, 1 h.
In data set [18] the test system is Ileum. As to the kind of experiment: Inhibition of calcium-induced contraction in K+-depolarized guinea pig longitudinal smooth muscle at 1 x 10^-5 M relative to control. The class given is tissue-based. Conditions: Cavia porcellus, dose 1 10^-5M.
Data set [19] concerns Right cardiac atrium. In words: Negative chronotropic activity in guinea pig spontaneously beating right atrium assessed as decrease in atrial rate at 1 x 10^-5 M relative to control. In kind it is ADME, tissue-based, Cavia porcellus. As to conditions: 10 µM, dose 1 10^-5M. Details: scale not given: the % may be the effect or the level left. An outline of the steps:
as §1

Data set [20] is described as follows: Toxicity in mouse assessed as motor coordination impairment by measuring number of falls from rotarod at 25 mg/kg, ip measured after 30 mins by rotarod test. In kind it is organism-based. As to conditions: in vivo, 0.5 h.
Data set [21] has as its system Left cardiac atrium. As to the kind of experiment: Antiarrhythmic activity in 50 Hz sinusoidal alternating current-induced guinea pig left atrium arrhythmias model assessed as increase in threshold of ac-arrhythmia at 1 x 10^-4 M measured for every 30 mins relative to control. In kind it is functional, Cavia porcellus. As to conditions: dose 1 10^-4M, 0.5 h, at 100 µM. The gist of the method:
as §2

The test system of data set [22] is Ileum. As to the kind of experiment: Inhibition of calcium-induced contraction in K+-depolarized guinea pig longitudinal smooth muscle at 1 x 10^-4 M relative to control. In kind it is tissue-based. Conditions: Cavia porcellus, dose 1 10^-4M.
Data set [23] relates to Right cardiac atrium. As to the kind of experiment: Negative chronotropic activity in guinea pig spontaneously beating right atrium assessed as decrease in atrial rate. As to conditions: Cavia porcellus. In kind it is tissue-based. An outline of the steps: as §5
Data set [24] has as its system Left cardiac atrium. In words: Negative inotropic activity in guinea pig left atrium assessed as decrease in 1 Hz driven developed tension at 1x 10^-4 M relative to control. The class given is ADME, tissue-based, Cavia porcellus. More on the design: scale not given: the % may be the effect or the level left. Conditions: 100 µM, dose 1 10^-4M. The gist of the method:
as §3

Data set [25] has as its system Right cardiac atrium. As to the kind of experiment: Negative chronotropic activity in guinea pig spontaneously beating right atrium assessed as decrease in atrial rate at 1 x 10^-4 M relative to control. The class given is ADME, tissue-based, Cavia porcellus. More on the design: scale not given: the % may be the effect or the level left. As to conditions: 100 µM, dose 1 10^-4M. The gist of the method: as §5

Data set [26] in a line: Binding affinity to P-gp in dog MDCK-MDR1 cells using calcein-AM as substrate at 100 uM after 30 mins by fluorescence analysis. As to conditions: mdck-mdr1, 0.5 h. The class given is ADME, cell-based, Canis lupus familiaris. An outline of the steps:
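MDCK-MDR1 cells, 50,000/well, grown to confluence overnight. Compounds in medium incubated 30 min at 37 °C. Calcein-AM then added at 2.5 μM final for 30 min. Cells washed with ice-cold PBS; fluorescence read at 485/535 nm against untreated basal level.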

In data set [27] the test system is Left cardiac atrium. In words: Negative inotropic activity in guinea pig left atrium assessed as decrease in 1 Hz driven developed tension at 1 x 10^-5 M relative to control. As to conditions: 10 µM, dose 1 10^-5M. In kind it is tissue-based, Cavia porcellus. Details: scale not given: the % may be the effect or the level left. The gist of the method: as §3
For data set [28], the system named is Ileum. In words: Inhibition of calcium-induced contraction in K+-depolarized guinea pig longitudinal smooth muscle at 5 x 10^-5 M relative to control. The class given is tissue-based. As to conditions: Cavia porcellus, dose 5 10^-5M.

In the case of `Cc1cccc(C)c1OCC(N)Cc1ccccc1.Cl` (stereo not given), the Activity is on record as 1.2 in data set [1]; 3.5 in data set [4]; 169% in the data set with Left cardiac atrium [6]; 1.9 in data set [7]; 79% in the data set with Left cardiac atrium [9]; “Non-Toxic” in the data set on HepG2 [12]. Further, the Activity is listed as 4.4 in [14]; 57% with Right cardiac atrium [15]; “Non-Toxic” with HepG2 [16]; 1.3 in [17]; 24% with Right cardiac atrium [19]; 2.9 in data set [20]. Further, the “Ratio EC50” value in the data set with Left cardiac atrium [2] amounted to 4; in the data set on Left cardiac atrium [5], 2.7. In addition, the EC50 in the data set on Right cardiac atrium [3] is 0.066 µM; in the data set with Left cardiac atrium [8] it was 0.012 µM; in data set [11], 8.4 µM; in the data set on Left cardiac atrium [13], 4.36 µM. For the same compound, the inhibition at 100 µM in the data set with Aorta is 33%. In the data set on Ileum [10], the IC50 came out at 3.6 µM. In the data set on Ileum [18], the inhibition at 10 µM is 73%.
As for `Cc1cccc(C)c1OCC(N)C(C)C.Cl` (stereo not given), the Activity was 145% in the data set on Left cardiac atrium [21]; 1.1 in data set [1]; 2.1 in data set [4]; 2.2 in data set [7]; “Non-Toxic” with HepG2 [12]; 84% with Left cardiac atrium [24]. Also, the Activity in [14] was 3; in the data set with Right cardiac atrium [25], 55%; in the data set on HepG2 [16] it was “Non-Toxic”; in [17], 1; in [26], “Not Active”; in data set [20], 2.6. The inhibition at 100 µM came out at 11% in the data set with Aorta and 88% with Ileum [22]. Besides, the EC50 with Left cardiac atrium [8] was found to be 0.021 µM; with Right cardiac atrium [23] it was 13.1 µM; in the data set on Left cardiac atrium [13], 18.4 µM. The IC50 with Ileum [10] was found to be 19.6 µM.
In the case of `Cc1cccc(C)c1OCC(N)C(C)(C)C.Cl` (stereo not given), the Activity in data set [1] was 0.8; in data set [4], 1.8; with Left cardiac atrium [6] it was 71%; in [7], 1.7; with Left cardiac atrium [27], 92%; in the data set on HepG2 [12] it was “Non-Toxic”. Further, the Activity is given as 3.1 in data set [14]; 77% in the data set with Right cardiac atrium [15]; “Non-Toxic” with HepG2 [16]; 1.2 in data set [17]; “Not Active” in data set [26]; 7% with Right cardiac atrium [19]. In addition, the Activity in data set [20] was 2.7. Further, the EC50 with Right cardiac atrium [3] was found to be 1.02 µM; in the data set on Left cardiac atrium [8] it was 0.042 µM; with Left cardiac atrium [13], 2.11 µM. Also, in the data set with Aorta, the inhibition at 100 µM amounted to 38%. Also, in the data set on Ileum [28], the inhibition at 50 µM worked out at 73%. Also, the IC50 with Ileum [10] turned out to be 10.7 µM.
In the case of `Cc1cccc(C)c1OCC(C)N.Cl` (stereo not given) [MEXILETINE HYDROCHLORIDE], the Activity is given as 64% with Left cardiac atrium [21]; 3.5 in [4]; 0.8 in [7]; 90% in the data set with Left cardiac atrium [27]; 3.8 in [14]; “Not Active” in [26]. Besides, the Activity in [20] is reported as 1.3. For the same compound, the inhibition at 100 µM came to 5% in the data set with Aorta and 81% in the data set on Ileum [22]. The values for the 50% effective concentration (EC50) in the data set with Left cardiac atrium [8], with Right cardiac atrium [23] and with Left cardiac atrium [13] were 0.045 µM, 0.014 µM and 11.6 µM, respectively.
